# Experimental data from ChEMBL document CHEMBL1158347, “Substituted quinazolines, part 3. Synthesis, in vitro antitumor activity and molecular modeling study of certain 2-thieno-4(3H)-quinazolinone analogs” (2009).
# System: not listed separately
# Experiment: Growth inhibition of human renal cancer cells after 48 hrs
# Assay type: functional
# Details: Cancer cell lines
# Method in brief: (§1)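 NCI in vitro disease-oriented human tumor cell line screen. Compounds passing a one-dose primary assay (MCF-7, NCI-H460, SF-268; pass = growth of any line reduced to 32% or less) were tested on the 60-line panel over a 5-log dose range. Compounds were dissolved in DMSO, with under 1% DMSO in final dilutions, and tested in duplicate at 6×10^4 cells/ml. Cells were incubated at 37 °C in 5% CO2 for 48 h, then diluted 10-fold in saline and counted with a Coulter counter, with counts corrected for dilution. Controls held PBS/DMSO at identical dilutions. GI50 was reported per line and as subpanel/full-panel mean-graph midpoint.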
SMILES,GI50,TGI
CC(=O)CC(=O)Nn1c(-c2cccs2)nc2ccc(I)cc2c1=O,28.9 µM,85.1 µM
O=c1c2cc(I)ccc2nc(-c2cccs2)n1O,49.8 µM,> 100 µM
O=c1c2cc(I)ccc2nc(-c2cccs2)n1Nc1ccccc1,19.7 µM,93.1 µM
O=c1[nH]cc(F)c(=O)[nH]1 [FLUOROURACIL],,> 100 µM
O=c1c2cc(I)ccc2nc(-c2cccs2)n1/N=C/c1ccccc1,> 100 µM,> 100 µM
NS(=O)(=O)c1ccc(-n2c(-c3cccs3)nc3ccc(I)cc3c2=O)cc1,24.7 µM,64.1 µM

# Same assay, conditions: Cancer cell lines, read-out: LC50 (the source's name)
row,SMILES,CC50
1,NS(=O)(=O)c1ccc(-n2c(-c3cccs3)nc3ccc(I)cc3c2=O)cc1,94.1 µM

# System: T47D
# Experiment: Growth inhibition of human T47D cells after 48 hrs
# Assay type: functional
# Details: not given
# Method in brief: as §1
SMILES,GI50,LC50,TGI
NS(=O)(=O)c1ccc(-n2c(-c3cccs3)nc3ccc(I)cc3c2=O)cc1,19 µM,99 µM,44 µM

# System: MCF7
# Experiment: Growth inhibition of human MCF7 cells after 48 hrs
# Assay type: functional
# Details: MCF7, 48 h
# Method in brief: as §1
SMILES,GI50,TGI
O=c1c2cc(I)ccc2nc(-c2cccs2)n1Nc1ccccc1,2 µM,> 100 µM
NS(=O)(=O)c1ccc(-n2c(-c3cccs3)nc3ccc(I)cc3c2=O)cc1,23 µM,65 µM

# Same assay, conditions: MCF7, 48 h, read-out: LC50 (the source's name)
row,SMILES,CC50
1,O=c1c2cc(I)ccc2nc(-c2cccs2)n1Nc1ccccc1,> 100 µM
2,NS(=O)(=O)c1ccc(-n2c(-c3cccs3)nc3ccc(I)cc3c2=O)cc1,> 100 µM

# System: not listed separately
# Experiment: Growth inhibition of human ovarian cancer cells after 48 hrs
# Assay type: functional
# Details: Cancer cell lines
# Method in brief: as §1
SMILES,GI50,TGI
CC(=O)CC(=O)Nn1c(-c2cccs2)nc2ccc(I)cc2c1=O,40.9 µM,93.6 µM
O=c1c2cc(I)ccc2nc(-c2cccs2)n1O,32.1 µM,87.9 µM
O=c1c2cc(I)ccc2nc(-c2cccs2)n1Nc1ccccc1,8.6 µM,80.1 µM
O=c1[nH]cc(F)c(=O)[nH]1 [FLUOROURACIL],,> 100 µM
O=c1c2cc(I)ccc2nc(-c2cccs2)n1/N=C/c1ccccc1,> 100 µM,> 100 µM
NS(=O)(=O)c1ccc(-n2c(-c3cccs3)nc3ccc(I)cc3c2=O)cc1,23.5 µM,65.1 µM

# System: UACC-257
# Experiment: Growth inhibition of human UACC257 cells after 48 hrs
# Assay type: functional
# Details: UACC-257, 48 h
# Method in brief: as §1
SMILES,GI50,TGI,LC50
O=c1c2cc(I)ccc2nc(-c2cccs2)n1Nc1ccccc1,32 µM,> 100 µM,
NS(=O)(=O)c1ccc(-n2c(-c3cccs3)nc3ccc(I)cc3c2=O)cc1,0.05 µM,19 µM,> 100 µM

# System: RPMI-8226
# Experiment: Growth inhibition of human RPMI8226 cells after 48 hrs
# Assay type: functional
# Details: RPMI-8226, 48 h
# Method in brief: as §1
SMILES,GI50,TGI
O=c1c2cc(I)ccc2nc(-c2cccs2)n1Nc1ccccc1,5 µM,> 100 µM
NS(=O)(=O)c1ccc(-n2c(-c3cccs3)nc3ccc(I)cc3c2=O)cc1,25 µM,62 µM

# Same assay, conditions: RPMI-8226, 48 h, read-out: LC50 (the source's name)
row,SMILES,CC50
1,O=c1c2cc(I)ccc2nc(-c2cccs2)n1Nc1ccccc1,> 100 µM
2,NS(=O)(=O)c1ccc(-n2c(-c3cccs3)nc3ccc(I)cc3c2=O)cc1,> 100 µM

# System: not listed separately
# Experiment: Growth inhibition of human melanoma cells after 48 hrs
# Assay type: functional
# Details: Melanoma cell
# Method in brief: as §1
SMILES,GI50,TGI
CC(=O)CC(=O)Nn1c(-c2cccs2)nc2ccc(I)cc2c1=O,37.7 µM,85.3 µM
O=c1c2cc(I)ccc2nc(-c2cccs2)n1O,57.3 µM,97.1 µM
O=c1c2cc(I)ccc2nc(-c2cccs2)n1Nc1ccccc1,8.5 µM,85.9 µM
O=c1[nH]cc(F)c(=O)[nH]1 [FLUOROURACIL],,> 100 µM
O=c1c2cc(I)ccc2nc(-c2cccs2)n1/N=C/c1ccccc1,90.3 µM,> 100 µM
NS(=O)(=O)c1ccc(-n2c(-c3cccs3)nc3ccc(I)cc3c2=O)cc1,17.6 µM,43 µM

# System: HL-60(TB)
# Experiment: Growth inhibition of human HL-60(TB) cells after 48 hrs
# Assay type: functional
# Details: HL-60, 48 h
# Method in brief: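 NCI 60-cell-line screen over a 5-log dose range. Compounds were dissolved in DMSO, final DMSO under 1%. Duplicate wells were seeded at 6×10^4 cells/ml, with PBS/DMSO vehicle controls at identical dilutions. Cells were incubated 48 h at 37 °C in humidified 5% CO2, diluted 10-fold in saline, and counted by Coulter counter with dilution correction. GI50 read-out.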
SMILES,GI50,TGI
O=c1c2cc(I)ccc2nc(-c2cccs2)n1Nc1ccccc1,0.4 µM,> 100 µM
NS(=O)(=O)c1ccc(-n2c(-c3cccs3)nc3ccc(I)cc3c2=O)cc1,20 µM,64 µM

# Same assay, conditions: HL-60, 48 h, read-out: LC50 (the source's name)
row,SMILES,CC50
1,O=c1c2cc(I)ccc2nc(-c2cccs2)n1Nc1ccccc1,> 100 µM
2,NS(=O)(=O)c1ccc(-n2c(-c3cccs3)nc3ccc(I)cc3c2=O)cc1,> 100 µM

# System: not listed separately
# Experiment: Growth inhibition of human prostate cancer cells after 48 hrs
# Assay type: functional
# Details: Cancer cell lines
# Method in brief: as §1
SMILES,GI50,TGI
CC(=O)CC(=O)Nn1c(-c2cccs2)nc2ccc(I)cc2c1=O,20.6 µM,> 100 µM
O=c1c2cc(I)ccc2nc(-c2cccs2)n1O,39.9 µM,98.4 µM
O=c1c2cc(I)ccc2nc(-c2cccs2)n1Nc1ccccc1,1.61 µM,> 100 µM
O=c1[nH]cc(F)c(=O)[nH]1 [FLUOROURACIL],,> 100 µM
O=c1c2cc(I)ccc2nc(-c2cccs2)n1/N=C/c1ccccc1,> 100 µM,> 100 µM
NS(=O)(=O)c1ccc(-n2c(-c3cccs3)nc3ccc(I)cc3c2=O)cc1,22.7 µM,58.9 µM

# System: not listed separately
# Experiment: Growth inhibition of human Colon cancer cells after 48 hrs
# Assay type: functional
# Details: Cancer cell lines
# Method in brief: as §1
SMILES,GI50,TGI,LC50
CC(=O)CC(=O)Nn1c(-c2cccs2)nc2ccc(I)cc2c1=O,28.1 µM,90.9 µM,
O=c1c2cc(I)ccc2nc(-c2cccs2)n1O,45.8 µM,> 100 µM,
O=c1c2cc(I)ccc2nc(-c2cccs2)n1Nc1ccccc1,6.5 µM,79.2 µM,
O=c1[nH]cc(F)c(=O)[nH]1 [FLUOROURACIL],8.37 µM,> 100 µM,
O=c1c2cc(I)ccc2nc(-c2cccs2)n1/N=C/c1ccccc1,> 100 µM,> 100 µM,
NS(=O)(=O)c1ccc(-n2c(-c3cccs3)nc3ccc(I)cc3c2=O)cc1,24.8 µM,59.3 µM,87.1 µM

# System: not listed separately
# Experiment: Growth inhibition of human CNS cancer cells after 48 hrs
# Assay type: functional
# Details: Cancer cell lines
# Method in brief: as §1
SMILES,GI50,TGI
CC(=O)CC(=O)Nn1c(-c2cccs2)nc2ccc(I)cc2c1=O,27.9 µM,89.1 µM
O=c1c2cc(I)ccc2nc(-c2cccs2)n1O,33.2 µM,94.4 µM
O=c1c2cc(I)ccc2nc(-c2cccs2)n1Nc1ccccc1,16.3 µM,81.9 µM
O=c1[nH]cc(F)c(=O)[nH]1 [FLUOROURACIL],72.1 µM,> 100 µM
O=c1c2cc(I)ccc2nc(-c2cccs2)n1/N=C/c1ccccc1,> 100 µM,> 100 µM
NS(=O)(=O)c1ccc(-n2c(-c3cccs3)nc3ccc(I)cc3c2=O)cc1,30.3 µM,73.8 µM

# System: NSCLC
# Experiment: Growth inhibition of human NSCLC cells after 48 hrs
# Assay type: functional
# Details: not given
# Method in brief: as §1
SMILES,GI50,TGI
CC(=O)CC(=O)Nn1c(-c2cccs2)nc2ccc(I)cc2c1=O,27.5 µM,86.4 µM
O=c1c2cc(I)ccc2nc(-c2cccs2)n1O,33.2 µM,91.2 µM
O=c1c2cc(I)ccc2nc(-c2cccs2)n1Nc1ccccc1,8.6 µM,88 µM
O=c1[nH]cc(F)c(=O)[nH]1 [FLUOROURACIL],> 100 µM,> 100 µM
O=c1c2cc(I)ccc2nc(-c2cccs2)n1/N=C/c1ccccc1,> 100 µM,> 100 µM
NS(=O)(=O)c1ccc(-n2c(-c3cccs3)nc3ccc(I)cc3c2=O)cc1,24 µM,61.3 µM

# System: K562
# Experiment: Growth inhibition of human K562 cells after 48 hrs
# Assay type: functional
# Details: K562, 48 h
# Method in brief: as §1
SMILES,GI50,TGI,LC50 (concentration killing 50% of cells)
O=c1c2cc(I)ccc2nc(-c2cccs2)n1Nc1ccccc1,0.3 µM,23 µM,
NS(=O)(=O)c1ccc(-n2c(-c3cccs3)nc3ccc(I)cc3c2=O)cc1,37 µM,> 100 µM,> 100 µM

# System: CCRF-CEM
# Experiment: Growth inhibition of human CCRF-CEM cells after 48 hrs
# Assay type: functional
# Details: not given
# Method in brief: as §1
SMILES,GI50,TGI
O=c1c2cc(I)ccc2nc(-c2cccs2)n1Nc1ccccc1,51 µM,> 100 µM
NS(=O)(=O)c1ccc(-n2c(-c3cccs3)nc3ccc(I)cc3c2=O)cc1,41 µM,> 100 µM

# Same assay, conditions: read-out: LC50 (the source's name)
row,SMILES,CC50
1,O=c1c2cc(I)ccc2nc(-c2cccs2)n1Nc1ccccc1,> 100 µM
2,NS(=O)(=O)c1ccc(-n2c(-c3cccs3)nc3ccc(I)cc3c2=O)cc1,> 100 µM

# System: not listed separately
# Experiment: Growth inhibition of human leukemia cells after 48 hrs
# Assay type: functional
# Details: Leukemia cell
# Method in brief: as §1
SMILES,GI50,TGI
CC(=O)CC(=O)Nn1c(-c2cccs2)nc2ccc(I)cc2c1=O,38.5 µM,> 100 µM
O=c1c2cc(I)ccc2nc(-c2cccs2)n1O,34.3 µM,> 100 µM
O=c1c2cc(I)ccc2nc(-c2cccs2)n1Nc1ccccc1,12.7 µM,87.1 µM
O=c1[nH]cc(F)c(=O)[nH]1 [FLUOROURACIL],15.1 µM,> 100 µM
O=c1c2cc(I)ccc2nc(-c2cccs2)n1/N=C/c1ccccc1,63.4 µM,> 100 µM
NS(=O)(=O)c1ccc(-n2c(-c3cccs3)nc3ccc(I)cc3c2=O)cc1,35.3 µM,87.7 µM

# System: SF-539
# Experiment: Growth inhibition of human SF539 cells after 48 hrs
# Assay type: functional
# Details: SF-539, 48 h
# Method in brief: as §1
SMILES,GI50,TGI
O=c1c2cc(I)ccc2nc(-c2cccs2)n1Nc1ccccc1,34 µM,> 100 µM

# Same assay, conditions: SF-539, 48 h, read-out: LC50 (the source's name)
row,SMILES,CC50
1,O=c1c2cc(I)ccc2nc(-c2cccs2)n1Nc1ccccc1,> 100 µM

# System: not listed separately
# Experiment: Growth inhibition of human breast cancer cells after 48 hrs
# Assay type: functional
# Details: Cancer cell lines
# Method in brief: as §1
SMILES,GI50,TGI
CC(=O)CC(=O)Nn1c(-c2cccs2)nc2ccc(I)cc2c1=O,24.9 µM,82.1 µM
O=c1c2cc(I)ccc2nc(-c2cccs2)n1O,39.4 µM,> 100 µM
O=c1c2cc(I)ccc2nc(-c2cccs2)n1Nc1ccccc1,5.9 µM,> 100 µM
O=c1[nH]cc(F)c(=O)[nH]1 [FLUOROURACIL],,> 100 µM
O=c1c2cc(I)ccc2nc(-c2cccs2)n1/N=C/c1ccccc1,> 100 µM,> 100 µM
NS(=O)(=O)c1ccc(-n2c(-c3cccs3)nc3ccc(I)cc3c2=O)cc1,23.3 µM,62.5 µM

# System: SK-MEL-2
# Experiment: Growth inhibition of human SK-MEL-2 cells after 48 hrs
# Assay type: functional
# Details: SK-MEL-2, 48 h
# Method in brief: as §1
SMILES,GI50,TGI,LC50
O=c1c2cc(I)ccc2nc(-c2cccs2)n1Nc1ccccc1,0.3 µM,2 µM,
NS(=O)(=O)c1ccc(-n2c(-c3cccs3)nc3ccc(I)cc3c2=O)cc1,22 µM,48 µM,> 100 µM
